# From ChEMBL document CHEMBL1149527, “Antiproliferative and apoptosis inducing properties of pyrano[3,2-c]pyridones accessible by a one-step multicomponent synthesis” (Bioorg Med Chem Lett, 2007)
# Active and inactive are the calls of the source. The rule behind the calls is not given here.
# How the values were obtained:
# HeLa = test: Antiproliferative activity against human HeLa cells after 48 hrs by MTT assay relative to control; format: functional, cell-based
# Method in brief: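 HeLa cells exposed to compounds for 48 h; viability read as mitochondrial dehydrogenase activity by MTT reduction; IC50 values derived.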
# Jurkat [1] = test: Induction of apoptosis in Jurkat cells at 5 uM after 36 hrs by flow cytometry; format: functional, Homo sapiens
# Method in brief: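 Jurkat cells incubated 36 h with agents at 5 μM (DMSO control); apoptosis scored by flow cytometry after annexin-V/propidium iodide staining; two experiments.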
# Jurkat [2] = test: Cell cycle arrest in Jurkat cells assessed as accumulation at G0/G1 phase at 5 uM after 15 hrs relative to control; format: functional, Homo sapiens
# Method in brief: (§1)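 Jurkat cells treated 15 h (test agents 5 μM, colchicine 25 μM, DMSO vehicle control); DNA stained with Vybrant Orange and analysed by flow cytometry; percent of cells in G0/G1, S and G2/M given as mean ± SD.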
# Jurkat [3] = test: Cell cycle arrest in Jurkat cells assessed as accumulation at S phase at 5 uM after 15 hrs relative to control; format: functional, Homo sapiens; method in brief: as §1
# Jurkat [4] = test: Cell cycle arrest in Jurkat cells assessed as accumulation at G2/M phase at 5 uM after 15 hrs relative to control; format: functional, Homo sapiens; method in brief: as §1
# Jurkat [5] = test: Cell cycle arrest in Jurkat cells assessed as accumulation at G0/G1 phase at 25 uM after 15 hrs relative to control; format: functional, Homo sapiens; method in brief: as §1
# Jurkat [6] = test: Cell cycle arrest in Jurkat cells assessed as accumulation at S phase at 25 uM after 15 hrs relative to control; format: functional, Homo sapiens; method in brief: as §1
# Jurkat [7] = test: Cell cycle arrest in Jurkat cells assessed as accumulation at G2/M phase at 25 uM after 15 hrs relative to control; format: functional, Homo sapiens; method in brief: as §1
SMILES,IC50 (HeLa) [µM],Activity (Jurkat [1]) [%],further results
Cc1cc2c(c(=O)n1C)C(c1ccc(N(C)C)c(Br)c1)C(C#N)=C(N)O2 (stereo not drawn),0.33,50,Activity (Jurkat [2]): 14.4%; Activity (Jurkat [3]): 18.1%; Activity (Jurkat [4]): 67.5%
COc1cc(C2C(C#N)=C(N)Oc3cc(C)n(C)c(=O)c32)cc(Br)c1OC(C)=O (stereo not drawn),3.5,50,–
COc1cc(C2C(C#N)=C(N)Oc3cc(C)n(C)c(=O)c32)cc(Br)c1OC (stereo not drawn),0.58,50,Activity (Jurkat [2]): 12%; Activity (Jurkat [3]): 19%; Activity (Jurkat [4]): 68.5%
Cc1cc2c(c(=O)n1C)C(c1ccc(Cl)c(Cl)c1)C(C#N)=C(N)O2 (stereo not drawn),18.3,–,Activity (Jurkat [1]; Homo sapiens): inactive
Cc1cc2c(c(=O)o1)C(c1cccc(Br)c1)C(C#N)=C(N)O2 (stereo not drawn),> 100,–,–
Cc1cc2c(c(=O)n1C)C(c1cccc(Br)c1)C(C#N)=C(N)O2 (stereo not drawn),6.5,50,–
COc1ccc(CCn2c(C)cc3c(c2=O)C(c2cc(OC)c(OC)c(OC)c2)C(C#N)=C(N)O3)cc1OC (stereo not drawn),22.7,–,Activity (Jurkat [1]; Homo sapiens): inactive
Cc1cc2c(c(=O)n1C)C(c1ccc(C(C)C)cc1)C(C#N)=C(N)O2 (stereo not drawn),> 100,–,Activity (Jurkat [1]; Homo sapiens): inactive
Cc1cc2c(c(=O)n1C)C(c1ccc(F)c(Br)c1)C(C#N)=C(N)O2 (stereo not drawn),6.33,50,–
COc1cc(C2C(C#N)=C(N)Oc3cc(C)n(C)c(=O)c32)cc(OC)c1OC (stereo not drawn),43.3,–,–
Cc1cc2c(c(=O)n1C)C(c1cccc([N+](=O)[O-])c1)C(C#N)=C(N)O2 (stereo not drawn),35,–,Activity (Jurkat [1]; Homo sapiens): inactive
CCOc1c(Br)cc(C2C(C#N)=C(N)Oc3cc(C)n(C)c(=O)c32)cc1OC (stereo not drawn),1.08,50,–
COc1cc2c(c(OC)c1OC)-c1ccc(OC)c(=O)cc1[C@@H](NC(C)=O)CC2 [COLCHICINE],–,–,Activity (Jurkat [5]): 19%; Activity (Jurkat [6]): 23.1%; Activity (Jurkat [7]): 57.9%
COc1cc(C2C(C#N)=C(N)Oc3cc(C)n(C)c(=O)c32)cc(Br)c1O (stereo not drawn),2.67,50,–
